The values below come from ChEMBL document CHEMBL4613272, “Anti-HIV-Active Nucleoside Triphosphate Prodrugs” (J Med Chem, 2020).

The test system of data set [1] is Human immunodeficiency virus 2. Briefly: Antiviral activity against HIV2 ROD infected in human CEM/0 cells assessed as inhibition of virus-induced giant cell formation measured after 4 to 5 days by microscopic analysis. The settings on record: Human immunodeficiency virus 2, ISOLATE ROD, CCRF-CEM.
A short description of data set [2]: Half life in pH 7.3 phosphate buffered saline by HPLC analysis. Type of data set: physicochemical. A digest of the protocol:
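Prodrug from 50 mM DMSO-d6 stock diluted to 1.9 mM with water/DMSO-d6. Reaction started by adding phosphate buffer (50 mM stock, pH 7.3). Products followed by analytical RP18 HPLC with TBAA or TEAA buffer/acetonitrile gradient.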

A short description of data set [3]: Cytotoxicity against human CEM cells assessed as reduction in cell proliferation. Type of data set: cell-based. The conditions noted are these: CEM cells (CCRF-CEM). A digest of the protocol:
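CC50 is the compound concentration inhibiting CEM CD4+ T-cell proliferation by 50%. Mean ± SD of n=2-3 independent experiments.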

Data set [4] in a line: Selectivity index, ratio of CC50 for human CEM cells to EC50 for HIV1 HE infected in human CEM/0 cells. The conditions noted are these: CEM cells (CC50) and HIV1 HE infected CEM/0 cells (EC50).
Data set [5] deals with Human immunodeficiency virus 2. Briefly: Antiviral activity against HIV2 ROD infected in thymidine kinase-deficient human CEM cells assessed as inhibition of virus-induced giant cell formation measured after 4 to 5 days by microscopic analysis. The conditions noted are these: Human immunodeficiency virus 2, ISOLATE ROD, CCRF-CEM.
A short description of data set [6]: Half life in human CEM/0 cell extracts by HPLC analysis. Type of data set: ADME, CCRF-CEM. A digest of the protocol: (§1)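 Cell extract prepared from CEM cells grown in RPMI-1640-based medium to ~3·10^6 cells/mL. Cells washed twice in cold PBS, resuspended at 10^8 cells/mL, sonicated, cleared at 10,000 rpm and stored at -80 °C. Prodrug at 6.0 mM hydrolysis solution in DMSO-d6 mixed with water and extract at 37 °C over time. Samples iced, sonicated and centrifuged; supernatant analysed by RP18 HPLC. t1/2 calculated as for chemical hydrolysis.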

The test system of data set [7] is Human immunodeficiency virus 1. Briefly: Antiviral activity against HIV1 HE infected in human CEM/0 cells assessed as inhibition of virus-induced giant cell formation measured after 4 to 5 days by microscopic analysis. The settings on record: Human immunodeficiency virus 1, HE, CCRF-CEM.
A short description of data set [8]: Prodrug conversion in human CEM/0 cell extracts assessed as gamma-(C6-ACB)-d4TTP formation by HPLC analysis. The class given is ADME. The settings on record: ccrf-cem. A digest of the protocol:
as §1

A short description of data set [9]: Prodrug conversion in pH 7.3 phosphate buffered saline assessed as pig liver esterase-mediated d4TTP formation by HPLC analysis. The class given is ADME, Sus scrofa. The conditions noted are these: in vitro. A digest of the protocol:
(§2)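 Prodrug diluted from 50 mM DMSO stock through a 6.0 mM intermediate into DMSO/50 mM PBS pH 7.3. Started with pig liver esterase (3 mg/mL solution in PBS) and shaken at 37 °C, 800 rpm. Aliquots quenched in MeOH at intervals, filtered, stored in liquid nitrogen and analysed by RP18 HPLC.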

Data set [10] in a line: Half life in pH 7.3 phosphate buffered saline in presence of pig liver esterase by HPLC analysis. Type of data set: ADME, Sus scrofa. A digest of the protocol: as §2
Data set [11] in a line: Cytotoxicity against mouse eEND.2 cells assessed as reduction in cell viability by WST-1 assay. The settings on record: read-out: LD50 (the source's name). The class given is cell-based. Background: Tetrazolium dyes change colour on reduction, which living cells bring about.
A short description of data set [12]: Prodrug conversion in human CEM/0 cell extracts assessed as d4TTP formation by HPLC analysis. Type of data set: ADME. The settings on record: ccrf-cem. A digest of the protocol:
as §1

The nature of data set [13]: Prodrug conversion in pH 7.3 phosphate buffered saline assessed as pig liver esterase-mediated gamma-(C16-ACB)-d4TTP formation by HPLC analysis. The class given is ADME, Sus scrofa. The conditions noted are these: in vitro. A digest of the protocol:
as §2

The nature of data set [14]: Prodrug conversion in human CEM/0 cell extracts assessed as gamma-(C16-ACB)-d4TTP formation by HPLC analysis. The class given is ADME. The settings on record: ccrf-cem. A digest of the protocol:
as §1

The nature of data set [15]: Prodrug conversion in human CEM/0 cell extracts assessed as d4TMP formation by HPLC analysis. Type of data set: ADME. The conditions noted are these: ccrf-cem. A digest of the protocol:
as §1

A short description of data set [16]: Prodrug conversion in pH 7.3 phosphate buffered saline assessed as pig liver esterase-mediated d4TMP formation by HPLC analysis. The class given is ADME, Sus scrofa. The conditions noted are these: in vitro. A digest of the protocol: as §2
Data set [17] is described as follows: Prodrug conversion in human CEM/0 cell extracts assessed as d4TDP formation by HPLC analysis. Type of data set: ADME. The settings on record: ccrf-cem. A digest of the protocol: as §1

SMILES strings stand for the structures. pEC50: −log10 of the molar value.

Usually pEC50 stands for −log10 of the EC50, conventionally taken in molar units. What is called half-life is the time in which the quantity being followed falls by half. Turning to `CCCCCCCCCCCC(=O)Oc1ccc(COP(=O)(OCc2ccc(OC(=O)OCCCCCC)cc2)OP(=O)(O)OP(=O)(O)OC[C@@H]2C=C[C@H](n3cc(C)c(=O)[nH]c3=O)O2)cc1.N.N` (stereo partly drawn), the pEC50 in data set [1] was 7.15; in [5], 6.68; in data set [7], 6.52. The half-life in data set [2] was 95 h; in [6], 2.5 h. Further, the CC50 in data set [3] came to 41 µM. Also, the selectivity ratio in [4] was found to be 137. The Drug metabolism entry in data set [8] and in data set [9] was “Metabolite_Detected” in each case.

For the compound `CCCCCCCCCCCCOC(=O)Oc1ccc(COP(=O)(OCc2ccc(OC(=O)OCCCC)cc2)OP(=O)(O)OP(=O)(O)OC[C@@H]2C=C[C@H](n3cc(C)c(=O)[nH]c3=O)O2)cc1.N.N` (stereo partly drawn), the negative-log EC50 (pEC50) is 6.77 in data set [1], 5.95 in data set [5] and 6.14 in data set [7]. Besides, the results for the half-life in [2] and in data set [10] were 107 h and 0.28 h, respectively. The CC50 in [3] is 54 µM. In data set [4], the selectivity ratio came to 74. In addition, the Drug metabolism result in data set [9] is recorded as “Metabolite_Detected”.

Turning to `CCCCCCCCCCCCOC(=O)Oc1ccc(COP(=O)(OCc2ccc(OC(=O)OCC)cc2)OP(=O)(O)OP(=O)(O)OC[C@@H]2C=C[C@H](n3cc(C)c(=O)[nH]c3=O)O2)cc1.N.N` (stereo partly drawn), the results for the negative logarithm of the EC50 (pEC50) in data set [1], in data set [5] and in [7] were 6.62, 5.76 and 6.24, respectively. For the same compound, the half-life in data set [2] is 84 h; in [6], 0.94 h; in [10], 0.51 h. Further, the CC50 in data set [3] amounted to 64 µM. Also, the selectivity ratio in data set [4] came to 112. Moreover, the Drug metabolism entry in [9] is reported as “Metabolite_Detected”.

Take `OCc1ccc(O)cc1` [PARAHYDROXYBENZYL ALCOHOL]: in data set [11], the CC50 stood at 50000 µM.

`CCCCCCCCCCCCOC(=O)Oc1ccc(COP(=O)(OCc2ccc(OC(=O)CCCC)cc2)OP(=O)(O)OP(=O)(O)OC[C@@H]2C=C[C@H](n3cc(C)c(=O)[nH]c3=O)O2)cc1.N.N` (stereo partly drawn): the negative-log EC50 (pEC50) in data set [1] was 7.77; in [5], 7.14; in data set [7], 7.40. Also, the results for the half-life in data set [2], in [6] and in data set [10] were 87 h, 1.2 h and 0.17 h, respectively. Also, the CC50 in [3] amounted to 27 µM. The selectivity ratio in [4] came to 675. For the same compound, in data set [9], the Drug metabolism result was “Metabolite_Detected”.

In the case of `CCCCCCCCCCCCOC(=O)Oc1ccc(COP(=O)(OCc2ccc(OC(=O)CC)cc2)OP(=O)(O)OP(=O)(O)OC[C@@H]2C=C[C@H](n3cc(C)c(=O)[nH]c3=O)O2)cc1.N.N` (stereo partly drawn), the results for the negative-log EC50 (pEC50) in data set [1], in data set [5] and in [7] were 6.89, 6.19 and 7.21, respectively. Further, the values for the half-life in data set [2] and in data set [10] were 66 h and 0.44 h, respectively. Further, the CC50 in [3] turned out to be 33 µM. The selectivity ratio in data set [4] stood at 541. Also, the Drug metabolism result in data set [9] is “Metabolite_Detected”.

As for `CCCCCCCCCCCCCCCCOC(=O)Oc1ccc(COP(=O)(OCc2ccc(OC(=O)CCCC)cc2)OP(=O)(O)OP(=O)(O)OC[C@@H]2C=C[C@H](n3cc(C)c(=O)[nH]c3=O)O2)cc1.N.N` (stereo partly drawn), the half-life in data set [2] is 74 h; in data set [6] it was 3.7 h; in [10], 1.6 h. In addition, the CC50 in data set [3] worked out at 21 µM. Further, the selectivity ratio in data set [4] was 656. In data set [5], the negative-log EC50 (pEC50) was 6.92. Further, the Drug metabolism entry in data set [9] is reported as “Metabolite_Detected”.

With `CCCCCCCCCCCCCCCCOC(=O)Oc1ccc(COP(=O)(OCc2ccc(OC(=O)CC)cc2)OP(=O)(O)OP(=O)(O)OC[C@@H]2C=C[C@H](n3cc(C)c(=O)[nH]c3=O)O2)cc1.N.N` (stereo partly drawn), the half-life is 83 h in data set [2], 1.9 h in data set [6] and 4.7 h in data set [10]. The Drug metabolism result in [12] was “Metabolite_Notdetected”; in data set [13] it was “Metabolite_Detected”; in data set [14], “Metabolite_Detected”; in data set [15] it was “Metabolite_Detected”; in data set [16], “Metabolite_Notdetected”; in data set [17], “Metabolite_Detected”. Also, the Drug metabolism result in [9] is “Metabolite_Detected”. Further, the CC50 in data set [3] stood at 34 µM. Also, in data set [4], the selectivity ratio stood at 1260. Also, the pEC50 in data set [5] is 6.96.

Turning to `CCCCCCCCCCCCCCCCOC(=O)Oc1ccc(COP(=O)(OCc2ccc(OC(=O)CCCCCCCC)cc2)OP(=O)(O)OP(=O)(O)OC[C@@H]2C=C[C@H](n3cc(C)c(=O)[nH]c3=O)O2)cc1.N.N` (stereo partly drawn), the half-life in data set [2] is 90 h; in data set [6], 6.4 h; in [10], 13.8 h. The Drug metabolism result in data set [9] is reported as “Metabolite_Detected”.
